In ChEMBL document CHEMBL5257040, “Discovery of VU2957 (Valiglurax): An mGlu4 Positive Allosteric Modulator Evaluated as a Preclinical Candidate for the Treatment of Parkinson's Disease” (ACS Med Chem Lett, 2019):
The source made the active and inactive calls. The rule behind the calls is not given here.

Columns and labels:
[1] = AUC in Sprague-Dawley rat at 10 mg/kg, po administered as spray-dried dispersion formulation and measured after 24 hrs by LC-MS/MS analysis; format: ADME, organism-based; set-up: dose 10 mg/kg, time 24 hrs, route po; conditions: in vivo
Outline: (§1)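 Rats were dosed orally at 3, 10 and 30 mg/kg with a spray-dried dispersion of the free base and HPMCP-HP55 polymer (25%/75%), in 30% Dexolve. Total plasma Cmax and AUC were measured, N = 3.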

[2] = Cmax in Sprague-Dawley rat at 30 mg/kg, po administered as spray-dried dispersion formulation and measured after 24 hrs by LC-MS/MS analysis; format: ADME, organism-based; set-up: time 24 hrs, dose 30 mg/kg, route po; conditions: in vivo; outline: as §1
[3] = Cmax in Sprague-Dawley rat at 10 mg/kg, po administered as spray-dried dispersion formulation and measured after 24 hrs by LC-MS/MS analysis; format: ADME, organism-based; set-up: dose 10 mg/kg, time 24 hrs, route po; conditions: in vivo; outline: as §1
[4] = Solubility of compound intestinal fluid assessed as AUC administered as active pharmaceutical ingredient (API) formulation; format: ADME
[5] = tested on: Rattus norvegicus; test: Reversal of haloperidol-induced catalepsy Sprague-Dawley rat model at 0.3 to 30 mg/kg,po and measured upto 6 hrs; format: functional, organism-based; conditions: dose 0.3-30 mg/kg
Outline: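 Time course in the haloperidol (1.5 mg/kg i.p.) catalepsy model in rats after a single 30 mg/kg oral dose, followed for up to 6 h. Satellite rats dosed in parallel gave plasma and CSF exposures.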

[6] = tested on: Rattus norvegicus; test: Reversal of haloperidol-induced catalepsy Sprague-Dawley rat model assessed as minimum effective dose administered orally; format: functional; conditions: route po, read-out: MED
Outline: (§2)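 Sprague-Dawley rats received haloperidol 1.5 mg/kg i.p. to induce catalepsy, with the compound dosed orally at 0.3–30 mg/kg. Groups were 8–10 rats and compared with vehicle + haloperidol (p < 0.05). MED = lowest oral dose giving significant reversal.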

[7] = tested on: Rattus norvegicus; test: Reversal of haloperidol-induced catalepsy Sprague-Dawley rat model at 0.3 to 30 mg/kg,po; format: functional, organism-based; conditions: dose 0.3-30 mg/kg; outline: as §2
[8] = Oral bioavailability in Cynomolgus monkey at 3 mg/kg and measured upto 24 hrs by LC-MS/MS analysis; format: ADME, organism-based, Macaca fascicularis; conditions: in vivo
Outline: (§3)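 Single-dose iv and oral PK in separate arms: mouse 1 mg/kg iv / 3 mg/kg po, SD rat 0.2/3, beagle 0.5/3, cynomolgus 0.2/3 mg/kg. Plasma parameters (Vss, Tmax, F) are means of two to three animals per species.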

[9] = Tmax in Cynomolgus monkey at 3 mg/kg, po and measured upto 24 hrs by LC-MS/MS analysis; format: ADME, organism-based, Macaca fascicularis; conditions: in vivo; outline: as §3
[10] = Clearance in Cynomolgus monkey plasma at 0.2 mg/kg, iv and measured upto 24 hrs by LC-MS/MS analysis; format: ADME, organism-based, Macaca fascicularis
Outline: (§4)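 Single intravenous doses: mouse 1 mg/kg, SD rat 0.2 mg/kg, beagle dog 0.5 mg/kg, cynomolgus monkey 0.2 mg/kg. Plasma clearance, Vss and elimination half-life came from the plasma profiles. Values are means of two to three animals.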

[11] = Cmax in Beagle dog at 3 mg/kg, po and measured upto 24 hrs by LC-MS/MS analysis; format: ADME, organism-based, Canis lupus familiaris; set-up: dose 3 mg/kg, time < 24 hrs, route po; conditions: in vivo
Outline: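 Single oral 3 mg/kg dose in mouse, SD rat, beagle and cyno. Cmax is the peak total plasma concentration. Values are means of two to three animals.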

[12] = Elimination half life in Beagle dog at 0.5 mg/kg, iv and measured upto 24 hrs by LC-MS/MS analysis; format: ADME, organism-based, Canis lupus familiaris; conditions: in vivo, read-out: beta t1/2 (converted); outline: as §4
[13] = Unbound brain-to-plasma concentration ratio in CD-1 mouse at 1 mg/kg,iv and measured upto 24 hrs by LC-MS/MS analysis; format: ADME, organism-based; conditions: read-out: K(p,uu,brain)
[14] = Oral bioavailability in CD-1 mouse plasma at 3 mg/kg and measured upto 24 hrs by LC-MS/MS analysis; format: ADME, organism-based; outline: as §3
[15] = Tmax in CD-1 mouse plasma at 3 mg/kg, po and measured upto 24 hrs by LC-MS/MS analysis; format: ADME, organism-based; outline: as §3
[16] = AUC (0 to infinity) in CD-1 mouse plasma at 3 mg/kg, po and measured upto 24 hrs by LC-MS/MS analysis; format: ADME, organism-based; set-up: dose 3 mg/kg, time < 24 hrs, route po
Outline: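 Single oral 3 mg/kg dose in mouse, SD rat, beagle dog and cynomolgus monkey. Total plasma exposure after the oral dose gave Cmax, Tmax, AUC0-inf and F. Values are means of two to three animals.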

[17] = target: P-gp (ABCB1) (Homo sapiens, UniProt P08183); test: Substrate activity at human P-gp assessed as apparent permeability; format: ADME; conditions: not told
[18] = target: Cytochrome P450 2B6 (Homo sapiens, UniProt P20813); test: Induction of CYP2B6 in human hepatocytes; format: ADME, cell-based
Outline: (§5)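 CYP1A2, 2B6 and 3A4 induction measured in human hepatocytes.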

[19] = target: Cytochrome P450 1A2 (Homo sapiens, UniProt P05177); test: Induction of CYP1A2 in human hepatocytes; format: ADME, cell-based; outline: as §5
[20] = Metabolic stability in human liver microsomes assessed as intrinsic clearance at 1 uM preincubated for 5 mins followed by NADPH addition and measured for 45 mins by LC/MS/MS analysis; format: ADME, Microsome; conditions: time 50 min, read-out: CLH
[21] = Protein binding in human plasma assessed as fraction unbound incubated for 4 hrs by equilibrium dialysis based LC/MS/MS analysis; format: ADME, cell-free
[22] = Protein binding in cynomolgus monkey plasma assessed as fraction unbound incubated for 4 hrs by equilibrium dialysis based LC/MS/MS analysis; format: ADME, cell-free, Macaca fascicularis
[23] = Protein binding in dog plasma assessed as fraction unbound incubated for 4 hrs by equilibrium dialysis based LC/MS/MS analysis; format: ADME, cell-free, Canis lupus familiaris
[24] = Protein binding in mouse plasma assessed as fraction unbound incubated for 4 hrs by equilibrium dialysis based LC/MS/MS analysis; format: ADME, cell-free
[25] = Solubility of compound in FaSSIF; format: ADME
[26] = Genotoxicity in Salmonella typhimurium […] in presence of S9 fraction by Ames test; format: toxicity, subcellular; conditions: salmonella enterica subsp. enterica serovar typhimurium
Outline: (§6)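 Ames bacterial reverse mutation test in strains TA98 and […], run with and without S9 metabolic activation.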

[27] = Genotoxicity in Salmonella typhimurium […] by Ames test; format: toxicity; conditions: salmonella enterica subsp. enterica serovar typhimurium; outline: as §6
[28] = target: KCNQ1/MINK (Homo sapiens, UniProt P51787+Q8N4C8); test: Inhibition of KCNQ1/MINK (unknown origin) at 10 uM; format: toxicity
Chain of KCNQ1/MINK (P51787 whole entry): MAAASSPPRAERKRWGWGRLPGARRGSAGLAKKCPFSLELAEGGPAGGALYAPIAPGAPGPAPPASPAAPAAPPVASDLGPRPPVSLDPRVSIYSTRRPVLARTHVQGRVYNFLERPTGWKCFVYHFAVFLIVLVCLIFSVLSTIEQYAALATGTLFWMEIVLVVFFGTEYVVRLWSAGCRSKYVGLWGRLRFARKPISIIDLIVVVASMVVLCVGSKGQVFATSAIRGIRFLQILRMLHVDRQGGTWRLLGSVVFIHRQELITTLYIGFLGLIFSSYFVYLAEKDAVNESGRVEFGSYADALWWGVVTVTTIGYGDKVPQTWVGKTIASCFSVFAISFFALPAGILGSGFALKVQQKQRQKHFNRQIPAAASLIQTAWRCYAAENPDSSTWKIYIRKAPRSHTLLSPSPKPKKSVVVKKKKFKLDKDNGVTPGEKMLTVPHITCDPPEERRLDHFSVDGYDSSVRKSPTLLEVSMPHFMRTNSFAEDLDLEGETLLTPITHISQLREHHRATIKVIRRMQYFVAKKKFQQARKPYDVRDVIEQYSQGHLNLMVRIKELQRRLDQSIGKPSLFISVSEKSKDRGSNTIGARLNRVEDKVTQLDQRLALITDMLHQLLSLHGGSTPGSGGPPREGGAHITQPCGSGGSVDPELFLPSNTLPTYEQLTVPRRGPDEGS
Chain of KCNQ1/MINK (Q8N4C8 whole entry): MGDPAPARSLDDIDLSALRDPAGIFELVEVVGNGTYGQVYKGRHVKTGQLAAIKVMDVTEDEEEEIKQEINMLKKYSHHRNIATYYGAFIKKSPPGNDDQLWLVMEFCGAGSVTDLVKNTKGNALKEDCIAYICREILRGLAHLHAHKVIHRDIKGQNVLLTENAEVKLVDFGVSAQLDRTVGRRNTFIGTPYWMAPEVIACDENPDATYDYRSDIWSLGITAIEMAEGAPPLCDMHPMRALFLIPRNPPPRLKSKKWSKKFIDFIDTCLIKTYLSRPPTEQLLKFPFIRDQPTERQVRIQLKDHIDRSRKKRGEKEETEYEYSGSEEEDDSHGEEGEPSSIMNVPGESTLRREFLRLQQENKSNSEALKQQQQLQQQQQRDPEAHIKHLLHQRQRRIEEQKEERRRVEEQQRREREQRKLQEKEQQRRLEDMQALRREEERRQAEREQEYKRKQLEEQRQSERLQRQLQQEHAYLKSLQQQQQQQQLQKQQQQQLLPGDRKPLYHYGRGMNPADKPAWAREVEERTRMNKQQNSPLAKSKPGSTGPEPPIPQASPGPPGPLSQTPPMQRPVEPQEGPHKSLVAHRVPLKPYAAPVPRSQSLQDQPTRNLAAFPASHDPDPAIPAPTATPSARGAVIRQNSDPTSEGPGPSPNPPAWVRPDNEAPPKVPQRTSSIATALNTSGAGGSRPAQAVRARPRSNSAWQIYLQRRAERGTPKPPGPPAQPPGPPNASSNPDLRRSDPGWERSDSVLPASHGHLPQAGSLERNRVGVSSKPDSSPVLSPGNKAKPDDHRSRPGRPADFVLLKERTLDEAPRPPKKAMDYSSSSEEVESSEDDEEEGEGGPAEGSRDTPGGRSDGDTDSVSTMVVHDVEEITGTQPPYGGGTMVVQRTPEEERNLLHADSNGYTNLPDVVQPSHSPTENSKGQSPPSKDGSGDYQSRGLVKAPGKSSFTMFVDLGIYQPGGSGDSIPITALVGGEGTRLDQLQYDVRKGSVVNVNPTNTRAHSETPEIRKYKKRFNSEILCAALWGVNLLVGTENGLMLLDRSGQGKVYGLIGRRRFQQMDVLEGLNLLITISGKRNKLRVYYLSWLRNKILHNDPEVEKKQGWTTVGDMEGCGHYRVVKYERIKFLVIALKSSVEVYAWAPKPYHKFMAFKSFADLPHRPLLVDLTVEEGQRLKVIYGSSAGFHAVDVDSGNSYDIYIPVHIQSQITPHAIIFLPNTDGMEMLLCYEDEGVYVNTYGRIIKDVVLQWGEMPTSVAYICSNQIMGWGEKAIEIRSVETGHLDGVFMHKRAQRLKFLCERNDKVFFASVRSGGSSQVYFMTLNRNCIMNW
Outline: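 Cardiac ion channel electrophysiology (functional EP) panel, with percent inhibition measured at 10 μM.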

[29] = target: Amine oxidase [flavin-containing] A (Homo sapiens, UniProt P21397); test: Binding affinity to MAO-A (unknown origin)
Chain of Amine oxidase [flavin-containing] A (P21397 whole entry): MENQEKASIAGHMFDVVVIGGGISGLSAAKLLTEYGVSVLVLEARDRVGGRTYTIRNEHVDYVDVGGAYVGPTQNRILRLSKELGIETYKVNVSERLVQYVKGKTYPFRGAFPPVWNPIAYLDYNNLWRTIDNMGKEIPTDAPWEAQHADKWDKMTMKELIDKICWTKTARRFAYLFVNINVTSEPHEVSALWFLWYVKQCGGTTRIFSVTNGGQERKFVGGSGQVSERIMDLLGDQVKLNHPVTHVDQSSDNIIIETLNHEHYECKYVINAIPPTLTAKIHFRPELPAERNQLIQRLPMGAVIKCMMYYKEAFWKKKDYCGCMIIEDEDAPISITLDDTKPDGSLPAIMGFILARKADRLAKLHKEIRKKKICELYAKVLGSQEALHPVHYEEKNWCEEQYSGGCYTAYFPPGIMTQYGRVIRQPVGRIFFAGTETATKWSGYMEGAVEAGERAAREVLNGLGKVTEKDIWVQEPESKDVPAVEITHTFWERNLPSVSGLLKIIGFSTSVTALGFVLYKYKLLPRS

[30] = target: Metabotropic glutamate receptor 6 (Homo sapiens, UniProt O15303); test: Positive allosteric modulator activity at human mGlu6 in human HEK cells co-expressing […] assessed as increase in by thallium flux preincubated for 2.5 mins followed by gluatamate addition by thallium flux assay; format: cell-based
Chain of Metabotropic glutamate receptor 6 (O15303 whole entry): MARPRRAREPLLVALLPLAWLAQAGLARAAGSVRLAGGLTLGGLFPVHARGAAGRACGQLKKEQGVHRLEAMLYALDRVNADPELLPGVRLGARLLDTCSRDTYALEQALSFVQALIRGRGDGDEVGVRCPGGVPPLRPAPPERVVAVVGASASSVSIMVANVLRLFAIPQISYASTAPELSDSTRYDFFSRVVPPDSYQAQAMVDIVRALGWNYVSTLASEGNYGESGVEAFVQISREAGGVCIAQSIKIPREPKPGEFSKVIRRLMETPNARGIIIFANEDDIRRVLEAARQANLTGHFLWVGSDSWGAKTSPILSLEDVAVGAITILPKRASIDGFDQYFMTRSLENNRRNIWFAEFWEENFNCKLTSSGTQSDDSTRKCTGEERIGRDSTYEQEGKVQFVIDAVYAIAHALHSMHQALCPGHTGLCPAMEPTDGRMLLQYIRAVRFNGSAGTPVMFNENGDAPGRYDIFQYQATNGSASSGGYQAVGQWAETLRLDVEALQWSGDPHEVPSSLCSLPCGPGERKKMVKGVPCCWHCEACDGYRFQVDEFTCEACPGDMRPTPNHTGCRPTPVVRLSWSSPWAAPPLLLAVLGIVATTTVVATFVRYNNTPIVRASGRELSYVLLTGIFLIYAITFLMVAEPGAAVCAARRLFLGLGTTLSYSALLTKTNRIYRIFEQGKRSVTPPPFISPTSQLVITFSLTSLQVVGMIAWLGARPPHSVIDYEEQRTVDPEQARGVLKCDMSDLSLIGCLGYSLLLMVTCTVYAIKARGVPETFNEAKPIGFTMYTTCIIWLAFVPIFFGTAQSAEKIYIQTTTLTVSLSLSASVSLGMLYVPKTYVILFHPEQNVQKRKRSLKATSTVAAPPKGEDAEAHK

[31] = target: Metabotropic glutamate receptor 5 (Rattus norvegicus, UniProt P31424); test: Positive allosteric modulator activity at rat mGlu5 in human HEK cells assessed as increase in calcium flux preincubated for 2.5 mins followed by gluatamate addition by Fluo-4 AM dye based calcium mobilization assay; format: cell-based
Chain of Metabotropic glutamate receptor 5 (P31424 whole entry): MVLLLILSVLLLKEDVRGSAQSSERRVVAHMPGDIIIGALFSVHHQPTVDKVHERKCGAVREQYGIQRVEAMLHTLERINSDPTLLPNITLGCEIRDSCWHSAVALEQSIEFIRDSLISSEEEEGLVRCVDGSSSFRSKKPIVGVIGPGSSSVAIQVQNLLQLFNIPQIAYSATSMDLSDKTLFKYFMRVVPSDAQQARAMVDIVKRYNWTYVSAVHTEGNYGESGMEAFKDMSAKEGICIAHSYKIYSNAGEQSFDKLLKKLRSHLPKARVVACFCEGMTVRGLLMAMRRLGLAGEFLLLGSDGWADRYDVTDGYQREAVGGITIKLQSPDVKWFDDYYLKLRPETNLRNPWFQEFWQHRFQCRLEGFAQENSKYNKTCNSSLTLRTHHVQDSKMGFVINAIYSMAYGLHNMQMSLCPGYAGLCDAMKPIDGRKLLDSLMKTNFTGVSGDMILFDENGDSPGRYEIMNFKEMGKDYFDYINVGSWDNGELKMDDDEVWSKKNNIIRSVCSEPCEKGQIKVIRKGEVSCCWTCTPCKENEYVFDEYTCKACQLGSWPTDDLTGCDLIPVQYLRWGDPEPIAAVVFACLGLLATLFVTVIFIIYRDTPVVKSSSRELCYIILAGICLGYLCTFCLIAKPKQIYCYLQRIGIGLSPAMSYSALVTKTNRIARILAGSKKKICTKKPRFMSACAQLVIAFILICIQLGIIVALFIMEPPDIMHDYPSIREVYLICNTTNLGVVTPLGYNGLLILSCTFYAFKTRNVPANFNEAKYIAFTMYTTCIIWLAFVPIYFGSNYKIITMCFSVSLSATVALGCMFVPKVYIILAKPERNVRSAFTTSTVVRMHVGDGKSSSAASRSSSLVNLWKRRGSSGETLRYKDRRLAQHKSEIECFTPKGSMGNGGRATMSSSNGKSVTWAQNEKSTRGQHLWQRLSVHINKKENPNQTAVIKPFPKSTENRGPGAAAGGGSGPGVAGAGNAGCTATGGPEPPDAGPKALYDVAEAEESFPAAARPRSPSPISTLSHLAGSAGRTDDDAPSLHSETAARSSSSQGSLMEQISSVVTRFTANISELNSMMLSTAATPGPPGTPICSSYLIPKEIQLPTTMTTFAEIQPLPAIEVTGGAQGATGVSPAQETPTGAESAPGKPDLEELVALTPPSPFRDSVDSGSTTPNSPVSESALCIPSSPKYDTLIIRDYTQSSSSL

[32] = target: Metabotropic glutamate receptor 3 (Rattus norvegicus, UniProt P31422); test: Positive allosteric modulator activity at rat mGlu3 in human HEK cells co-expressing […] assessed as increase in by thallium flux preincubated for 2.5 mins followed by gluatamate addition by thallium flux assay; format: cell-based
[33] = target: Metabotropic glutamate receptor 1 (Rattus norvegicus, UniProt P23385); test: Positive allosteric modulator activity at rat mGlu1 in human HEK cells assessed assessed as increase in calcium flux preincubated for 2.5 mins followed by gluatamate addition by Fluo-4 AM dye based calcium mobilization assay; format: cell-based

SMILES: FC(F)(F)c1nccc2cc(Nc3n[nH]c4ncccc34)ccc12
- AUC at 24 h [1]: 23.7 µM·h
- Cmax [2]: 6050 nM
- Cmax [3]: 2050 nM
- AUC [4]: 25300 ng·h/mL
- Activity [5]: Active
- minimal effective dose [6]: 1 mg/kg
- Activity [7]: Dose-Dependent Effect
- bioavailability [8]: 31.6%
- Tmax [9]: 6 h
- clearance [10]: 17.1 mL/min/kg
- Cmax [11]: 490 nM
- half-life [12]: 2.95 h
- Kp uu at 24 h [13]: 0.16
- bioavailability [14]: 79%
- Tmax [15]: 0.42 h
- AUC(0-inf) [16]: 1.55 µM·h
- Papp [17]: 8 ×10⁻⁶ cm/s
- Activity [18]: Not Active
- Activity [19]: Not Active
- CLint scaled at 1 µM [20]: 9.1 mL/min/kg
- fraction unbound at 4 h [21]: 0.016
- fraction unbound at 4 h [22]: 0.016
- fraction unbound at 4 h [23]: 0.014
- fraction unbound at 4 h [24]: 0.015
- solubility [25]: < 5 µg/mL
- Activity [26]: Non-Toxic
- Activity [27]: Non-Toxic
- inhibition at 10 µM [28]: < 50%
- EC50 [29]: > 30 µM
- EC50 [30]: > 10 µM
- EC50 [31]: > 10 µM
- EC50 [32]: > 10 µM
- EC50 [33]: > 10 µM
